PP5 inh: blocks human protein phosphatase 5 activity | P53041 | purified PP5c, OMFP substrate fluorescence | inhibition, % at 6.7 µM | 320,000 tested, 0.18% active;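 active means inhibition above the campaign's mean inhibition across all tested compounds plus 3 SD, cut at about 9.5% in these data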
PP1 counter: PP1-alpha (human) inhibition in PP5 counter-screen. purified PP1alpha, OMFP fluorescence. P62136. inhibition, % at 6.7 µM. AID 2235. 320,000 tested, 0.9% active;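 active means inhibition above the mean inhibition of all tested compounds plus 3 SD, computed separately for each screening campaign, cut at about 15% in these data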
Target sequence (P62136 whole entry, looked up): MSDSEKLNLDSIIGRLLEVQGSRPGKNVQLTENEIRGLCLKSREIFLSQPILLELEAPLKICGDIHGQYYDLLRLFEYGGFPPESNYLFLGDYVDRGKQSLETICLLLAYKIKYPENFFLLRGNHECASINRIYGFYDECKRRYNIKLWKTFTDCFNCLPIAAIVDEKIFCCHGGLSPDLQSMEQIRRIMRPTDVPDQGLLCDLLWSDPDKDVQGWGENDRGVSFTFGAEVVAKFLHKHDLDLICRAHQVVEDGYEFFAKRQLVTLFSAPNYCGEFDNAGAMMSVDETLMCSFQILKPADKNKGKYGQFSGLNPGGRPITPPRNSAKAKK
NR2E3 ag-1: activates human NR2E3 receptor; CHO-S Gal4-NCOR/VP16-NR2E3 two-hybrid, luciferase; AID 602229; 360,000 tested, 0.35% active; inhibition of corepressor binding, % at 3.98 µM;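 active means inhibition above the mean of all tested compounds plus 3 SD, cut at about 70% in these data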;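 further: higher means lower luciferase signal from less NR2E3 corepressor binding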
NR2E3 ag-2: NR2E3 (human) agonism | Q9Y5X4 | GST-NR2E3/biotin-RetCOR TR-FRET, 1536-well | inhibition of corepressor binding, % at 4.78 µM | 320,000 tested, 0.12% active | AID 2300;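 active means percent inhibition above the cutoff of mean plus 3 SD of all tested compounds, set per screening campaign, cut at about 20% in these data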
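Assay system: NR2E3–RetCOR corepressor complex. Quantity: 1.35 nM GST-NR2E3. Buffer or medium: pH 7.5 Tris-based buffer. Reagent: biotinylated RetCOR corepressor at 7 nM final. Schedule: 5 h at 4 °C. Detection: TR-FRET, emission read at 617 and 671 nm. Replicates: one well per compound, singlicate testing.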
NR2E3 ag confirm: confirmation of human NR2E3 agonists | AID 624378 | inhibition, % at 3.98 µM | shares compounds with NR2E3 ag-1 | CHO-S mammalian two-hybrid NR2E3-NCOR, luciferase luminescence | 2,300 tested, 51% active;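 active means average inhibition above a cutoff equal to the mean inhibition of all tested compounds plus one SD, cut at about 70% in these data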
GAL4-VP16 luc: GAL4-VP16 reporter inhibition in NR2E3 agonist counterscreen. shares compounds with NR2E3 ag-1. CHO-S GAL4-VP16 luciferase reporter, luminescence. inhibition, % at 3.98 µM. 2,300 tested, 29% active. AID 624379;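 active means mean inhibition above a cutoff equal to the average over all tested compounds plus one standard deviation, cut at about 70% in these data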;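 further: luciferase from a UAS reporter driven by GAL4-VP16 transactivation; higher means less reporter light so more repression of VP16 activity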
A number is an active result; n = inactive; x = no result given. A selection: hits, their analogues and other compounds. The true share with any hit is near 1.3%.

SMILES	PP5 inh	PP1 counter	NR2E3 ag-1	NR2E3 ag-2	NR2E3 ag confirm	GAL4-VP16 luc
Cc1[nH]c(=O)[nH]c(=O)c1S(=O)(=O)N1CCCC(C(=O)N2CCN(c3cccc(C(F)(F)F)c3)CC2)C1 (centres undefined)	n	n	n	n	x	x
NS(=O)(=O)c1ccc(CCNc2ccn3nc(-c4ccc(OCCN5CCOCC5)cc4)cc3n2)cc1	x	x	n	x	x	x
Cc1nc2ccc(S(=O)(=O)Nc3cccc(-c4nc5cccnc5s4)c3)cc2s1	n	n	70.6	n	75.5	n
CC(NC(=O)Nc1nnc(C(F)(F)F)s1)(C(F)(F)F)C(F)(F)F	n	n	105.8	n	100.2	94.0
Cc1[nH][nH]c(=O)c1C(c1c(C)[nH][nH]c1=O)c1cn(Cc2ccc(F)cc2)c2ccccc12	n	n	n	n	x	x
O=S(=O)(Nc1cccc2ncccc12)c1cccs1	n	n	97.0	n	n	n
CCCNc1nc2nc3ccccn3c(=O)c2cc1C(=O)NCCN1CCOCC1	n	n	n	n	x	x
CCCCC(=O)N1CCN(c2nc3ccc(Cl)cc3s2)CC1	n	n	n	n	n	n
CC[n+]1c(/C=C/Nc2ccccc2)sc2ccccc21	n	n	n	n	x	x
CCCCNC(=O)c1ccc(NC(C)=O)c(Cl)c1	n	n	n	n	x	x
Cc1ccc(-c2nc(CS(=O)(=O)CC(=O)N3CCCCCC3)c(C)o2)cc1	n	n	n	n	n	n
CCn1nc(C)c(CNC(=O)c2ccc(OC3CCN(Cc4ccccn4)CC3)cc2)c1C	x	x	79	x	n	n
COc1ccc(S(=O)(=O)Nc2cc(C(C)C)c(O)cc2C)cc1	n	n	n	n	x	x
CCOc1ncccc1C(=O)NNC(=O)c1cccc(S(=O)(=O)Nc2ccc(OC)cc2)c1	n	n	n	n	x	x
CCN(CC)c1ccc(/C=c2\sc3nc4ccccc4n3c2=O)c(O)c1	x	x	n	x	79	n
O=[N+]([O-])c1ccccc1N/N=C1\CC2CC=CC12 (centres undefined)	n	n	n	n	x	x
CC(=O)c1ccc(Nc2nc(C(N)CC(C)C)cs2)cc1 (centres undefined)	x	x	n	x	x	x
CC1(C(=O)Nc2ccc(Cl)c(Cl)c2)CCN1C(=O)CC(c1ccccc1)c1ccccc1 (centres undefined)	x	x	n	x	x	x
CCc1ccc(CN(C)C(=O)c2cc(COc3c(F)cccc3F)on2)cc1	n	n	n	n	x	x
CC(O)(c1cccnc1)c1nc(-c2ccc(F)c(Cl)c2)cs1 (centres undefined)	x	x	n	x	n	n
N=C1SCC(=O)N1c1ncc(Cc2ccc(F)cc2)s1	n	n	97	n	n	n
Cc1cnc(CNC(=O)C2(C)CCCN2CC(C)C)cn1 (centres undefined)	x	x	n	x	x	x
COc1ccc(C(=O)C2CCCN(S(=O)(=O)c3ccc(C(C)=O)cc3)C2)c(C)c1 (centres undefined)	n	n	82.8	n	n	n
CC1=[N+](C)c2c(ccc3cccnc23)C1(C)C	x	x	92	x	99	85
Fc1cccc(Cl)c1CSc1ccc2nnc(-c3ccccn3)n2n1	n	n	n	n	x	x
SMILES	PP5 inh	PP1 counter	NR2E3 ag-1	NR2E3 ag-2	NR2E3 ag confirm	GAL4-VP16 luc
O=C(O)C1C2C=CC(C2)C1C(=O)Nc1ccc2c(c1)OCCO2 (centres undefined)	n	n	n	n	n	n
O=C(COC(=O)CCS(=O)(=O)c1ccc(F)cc1)NC1CCCCC1	n	n	n	n	x	x
CC1C(=O)N(Cc2cn(CC3CCCCC3)nn2)CCS(=O)(=O)N1Cc1ccc(-c2ccc(Cl)cc2)cc1 (centres undefined)	x	x	n	x	n	n
OCC1OC(n2ccc3c(NO)ncnc32)C(O)C1O (centres undefined)	x	x	101.6	x	99.4	92.8
CN(C)c1ncnc2c1ccn2C1OC(CO)C(O)C1O (centres undefined)	x	x	n	x	72.1	n
Cc1ccc(S(=O)(=O)Nc2nc3ccccc3nc2NCc2ccco2)cc1C	n	n	n	n	n	n
Cc1ccc(C)c(NC(=S)NCC(c2ccccc2)N(C)C)c1 (centres undefined)	n	n	n	n	n	n
COc1ccc(C2=Cc3ccccc3C(CC(=O)C3CC3)N2c2ccc(-c3cc(OC)c(OC)c(OC)c3)cc2)cc1 (centres undefined)	x	x	n	x	x	x
COc1ccc(-n2c(C)cc(C(=O)COC(=O)c3ccc(O)cc3O)c2C)cc1	n	n	n	n	88.8	n
Cc1nc(NCCc2ccc(S(N)(=O)=O)cc2)c2c(C)c(C)sc2n1	n	n	n	n	72.9	n
N#CCSc1nc2ccccc2c(=O)n1CC1CCCC1	n	n	n	n	x	x
CC1=Nc2ccccc2/C1=C/c1sc(=N)n(-c2nccs2)c1O	n	n	75.8	n	n	n
Cc1c(/C(O)=C2/C(=O)C(=O)N(CCN3CCOCC3)C2c2ccccn2)cnn1-c1ccccc1 (centres undefined)	n	n	84	n	n	n
CN1CCN(C(=O)c2cnc(Cc3c[nH]c4ccccc34)c(I)c2)CC1	x	x	n	x	x	x
Cc1ccc(-c2ccc(C(=O)O)c(C)n2)cc1	n	n	n	n	x	x
O=C(O)C1CCCCC1C(=O)Nc1ccc2c(c1)OCCO2 (centres undefined)	n	n	n	n	n	n
COc1ccc(C2CC(c3ccc(Cl)cc3)Nc3nc(NC(=O)c4ccco4)nn32)cc1 (centres undefined)	x	x	n	x	x	x
Cc1ccc(NC(=O)C(C)c2cccc(C(=O)c3ccccc3)c2)cc1O (centres undefined)	n	n	n	n	94.6	80.1
COc1ccccc1NC(=O)Cn1c(CCC(=O)O)ccc1-c1ccccc1	n	n	n	n	x	x
Cc1cc(C(=O)COC(=O)c2ccc(O)cc2O)c(C)n1-c1ccc(OC(F)F)cc1	x	x	n	x	n	n
CCCN(CCC)C(=O)CSc1nc2n[nH]c(C)c2c(=N)n1-c1ccc(OCC)cc1	n	n	n	n	x	x
O=C1N[C@@H](Cc2ccccc2)C(=O)N2[C@@H]3N(S(=O)(=O)c4ccccc4)c4ccccc4[C@]3(Br)C[C@@H]12	n	n	n	n	x	x
C[C@H]1NS(=O)(=O)c2ccc(Br)cc2O[C@H]1c1ccccc1	x	x	n	x	x	x
CCOC(=O)CSc1nc2c(sc(=S)n2-c2ccccc2OC)c(=O)n1-c1ccccc1OC	n	n	n	n	x	x
N#CCC(=O)Nc1ccc(C(=O)OCC(=O)NC2CCCCCC2)cc1	n	n	n	n	x	x
CSc1ccc(NC(=O)C(C)N2CCN(C)CC2)cc1 (centres undefined)	n	n	n	n	x	x
CC(C(=O)NC1(C#N)CCCCC1)N(C)CC(=O)Nc1ccc(Cl)c(Cl)c1 (centres undefined)	n	n	n	n	x	x
CCOC(=O)C1=C(c2ccccc2)N=c2s/c(=C\c3cc(OC)c(OC)c(OC)c3)c(=O)n2C1c1cccs1 (centres undefined)	n	n	n	n	x	x
COc1ccc(NC(=O)CSc2sc3c(O)cc(=O)[nH]c3c2C#N)c(OC)c1	n	n	n	n	x	x

Screens from PubChem.
